MT stabilizer: stabilizes microtubules in HeLa cells | HeLa tubulin immunostaining HCS, 24 h; share of cells brighter than vehicle mean+2SD | % tubulin-high responders, % at 10 µM | hit rate 0.83% among 200,000 | AID 2205;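 active = plate Z-score above 3 for both tubulin-high and condensed-nucleus cell shares, with cell loss under 80%, at 10 µM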;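 note: anti alpha tubulin signal scored within the nucleus-defined area of each cell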
Ba/F3 V617F tox: reduce viability of Ba/F3 cells dependent on JAK2V617F; Ba/F3 EpoR-JAK2V617F viability, ATP luminescence; inhibition, % at 5.6 µM; hit rate 1.1% among 220,000; AID 1446;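 active = inhibition above the campaign mean plus 3 SD over all tested compounds, cut at about 24% in these data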;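 note: cytokine-independent growth of Ba/F3 cells driven by EpoR plus mutant JAK2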
APP transl inh: APP translation inhibition | SH-SY5Y APP 5'UTR-luciferase reporter, luminescence | inhibition, % at 2 µM | hit rate 0.82% among 190,000;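 active = inhibition above a set limit, derived from the sample mean plus 3 SD, cut at about 45% in these data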
Lmaj promast: reduces viability of Leishmania major promastigotes; resazurin fluorescence viability; hit rate 9% among 200,000; inhibition, % at 10 µM; in the data active = inhibition above about 50%;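 note: promastigotes grown with compound for 44 hours at 28 °C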
b-catenin transl: modulators of beta-catenin nuclear translocation. hit rate 0.3% among 190,000. nuclear translocation activity, % at 5 µM. HeLa beta-catenin nuclear translocation, immunofluorescence imaging;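 active = nuclear translocation activity above 50% at 5 µM, with a well cell count of 50 or more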;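 note: per-cell ratio of nuclear to cytoplasmic median beta-catenin stain intensity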
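System: Human HeLa cells, endogenous beta-catenin | Compound dosing: 5 µM primary, 0.02–20 µM confirmation | Timing: 24 h compound exposure at 37°C, 5% CO2 | Measured by: Fluorescence imaging of beta-catenin antibody stain plus DAPI | Read-out basis: % activation of per-cell nuclear versus cytoplasmic median beta-catenin signal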
BaF3 tox: counter-screen for JAK2V617F inhibitors: parental Ba/F3 viability inhibitors | inhibition, % at 5.6 µM | hit rate 1.1% among 220,000 | AID 1486 | CellTiter-Glo ATP luminescence;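 active = inhibition above a per-campaign cutoff, the mean inhibition of all tested compounds plus 3 SD, cut at about 27% in these data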
Numbers stand for hits. Sampled rows, rich in hits. Any-hit rate of the full collection: about 9.6%.

O=C(NCCCN1CCOCC1)C(Sc1ccccc1)c1ccccc1 (configuration not stated) was read as MT stabilizer inactive, Ba/F3 V617F tox inactive, APP transl inh inactive, Lmaj promast 91, b-catenin transl inactive and BaF3 tox inactive.
O=C(CSc1nnc2n1CCCCC2)Nc1ccc(N2CCOCC2)cc1 was read as Ba/F3 V617F tox inactive, b-catenin transl inactive and BaF3 tox inactive.
For CCn1cc(C(=O)OCc2ccccc2)c(=O)c2ccc(C)nc21 the results were MT stabilizer inactive, Ba/F3 V617F tox inactive, APP transl inh inactive, Lmaj promast 78, b-catenin transl inactive and BaF3 tox inactive.
COc1cc(SC)ccc1C(=O)Nc1ncc(C)s1 was read as MT stabilizer inactive, Ba/F3 V617F tox inactive, APP transl inh inactive, Lmaj promast 67, b-catenin transl inactive and BaF3 tox inactive.
Screening Cc1ccccc1Nc1c(-c2ccncc2)nc2ccc(Br)cn12 returned MT stabilizer inactive, Ba/F3 V617F tox inactive, APP transl inh inactive, Lmaj promast 96, b-catenin transl inactive and BaF3 tox inactive.
Screening COc1cc(/C=N/Nc2ccccc2[N+](=O)[O-])cc(OC)c1O returned MT stabilizer inactive, Ba/F3 V617F tox inactive, APP transl inh inactive, Lmaj promast inactive, b-catenin transl inactive and BaF3 tox inactive.
Screening O=[N+]([O-])c1ccc(C2Oc3ccccc3C3CC(c4ccccc4)=NN32)s1 (configuration not stated) returned MT stabilizer inactive, Ba/F3 V617F tox inactive, APP transl inh inactive, Lmaj promast 99.3, b-catenin transl inactive and BaF3 tox inactive.
Screening CCc1ccc2c(c1)C(c1ccc(N3CCOCC3)cc1)=NNC(c1ccncc1)=N2 returned MT stabilizer inactive, Ba/F3 V617F tox inactive, APP transl inh inactive, Lmaj promast 57, b-catenin transl inactive and BaF3 tox inactive.
Screening Cc1noc(C)c1S(=O)(=O)N1CCC(C(=O)Nc2ccc(OC(F)(F)F)cc2)CC1 returned MT stabilizer inactive, Ba/F3 V617F tox inactive, APP transl inh inactive, Lmaj promast 100 and BaF3 tox inactive.
For Cn1c(=O)c2c(nc(CN3CCCCC3)n2CCc2ccccc2)n(C)c1=O the results were MT stabilizer inactive, Ba/F3 V617F tox inactive, APP transl inh inactive, Lmaj promast inactive, b-catenin transl inactive and BaF3 tox inactive.
CCOC(=O)CNS(=O)(=O)c1ccc2c3c(cccc13)C(=O)N2CC was read as MT stabilizer inactive, Ba/F3 V617F tox inactive, APP transl inh inactive, Lmaj promast inactive, b-catenin transl inactive and BaF3 tox inactive.
Screening COc1ccc(C(=O)CSc2nnc(CN3CCCCC3)n2-c2ccc(F)cc2)cc1 returned MT stabilizer inactive, Ba/F3 V617F tox inactive, APP transl inh inactive, Lmaj promast inactive, b-catenin transl inactive and BaF3 tox inactive.
For CC[n+]1c(C=C2C=C(C)OC(C)=C2)sc2ccccc21 the results were MT stabilizer inactive, Ba/F3 V617F tox 100, APP transl inh inactive, Lmaj promast 100, b-catenin transl inactive and BaF3 tox 91.
For CCN(CC)CCCNC(=O)CSc1nc2c(c(C(F)(F)F)n1)CCc1ccccc1-2 the results were MT stabilizer inactive, Ba/F3 V617F tox inactive, APP transl inh inactive, Lmaj promast 60, b-catenin transl inactive and BaF3 tox inactive.
CC(=O)N1CCC(N2CCN(Cc3ccc(C)cc3)C(CCO)C2)CC1 (configuration not stated) was read as MT stabilizer inactive, Ba/F3 V617F tox inactive, APP transl inh inactive, Lmaj promast inactive, b-catenin transl inactive and BaF3 tox inactive.
`O=C(CN(C(=O)c1cccc([N+](=O)[O-])c1)C1CCCCC1)Nc1ccc(Cl)c([N+](=O)[O-])c1` gave MT stabilizer inactive, Ba/F3 V617F tox inactive, APP transl inh inactive, Lmaj promast 70, b-catenin transl inactive and BaF3 tox inactive.
CCN1/C(=C/C=C/c2oc3ccc(-c4ccccc4)cc3[n+]2CC)Oc2ccc(-c3ccccc3)cc21 was read as MT stabilizer inactive, Ba/F3 V617F tox 100, APP transl inh 74, Lmaj promast 100, b-catenin transl inconclusive and BaF3 tox 78.
For Cc1cc(/C=N/n2cnnc2)c(C)n1-c1ccc(Cl)cc1Cl the results were MT stabilizer inactive, Ba/F3 V617F tox inactive, APP transl inh inactive, Lmaj promast inactive and BaF3 tox inactive.
O=C(Cn1c(C(=O)N2CCN(C3CCCCC3)CC2)cc2sccc21)c1ccccc1 was read as MT stabilizer inactive, Ba/F3 V617F tox inactive, APP transl inh inactive, Lmaj promast 81.1, b-catenin transl inactive and BaF3 tox inactive.
`O=C(N/N=C/c1ccc(Cl)cc1)c1cc(-c2cccnc2)nc2ccccc12` gave MT stabilizer inactive, Ba/F3 V617F tox inactive, APP transl inh inactive, Lmaj promast 98, b-catenin transl inactive and BaF3 tox inactive.
CCc1ccc(C(C)NC(=O)C2(C)CC2(Br)Br)cc1 (configuration not stated) was read as MT stabilizer inactive, Ba/F3 V617F tox inactive, APP transl inh inactive, Lmaj promast 54, b-catenin transl inactive and BaF3 tox inactive.
Screening CN(Cc1ccccc1)C1=CC(=[N+]2CCCCC2)CC(C)(C)C1 returned Ba/F3 V617F tox 97.8, b-catenin transl inactive and BaF3 tox 78.8.
For Cc1ccsc1-c1nc(CN2CCCC2c2ccc(F)cc2)c(C)o1 (configuration not stated) the results were MT stabilizer inactive, Ba/F3 V617F tox inactive, APP transl inh inactive, Lmaj promast inactive, b-catenin transl inactive and BaF3 tox inactive.
Screening S=C1NC2(CCCCC2)NN1c1ccccc1 returned MT stabilizer inactive, Ba/F3 V617F tox inactive, APP transl inh inactive, Lmaj promast 81.3, b-catenin transl inactive and BaF3 tox inactive.
C1=CCC(CN2CCNCC2)CC1 (configuration not stated) was read as MT stabilizer inactive, Ba/F3 V617F tox inactive, APP transl inh inactive, Lmaj promast inactive, b-catenin transl inactive and BaF3 tox inactive.
Screening CC(C)CC(O)C1CCN(C(=O)CCc2nnc(-c3ccccc3)o2)CC1 (configuration not stated) returned MT stabilizer inactive, Ba/F3 V617F tox inactive, APP transl inh inactive, Lmaj promast inactive, b-catenin transl inactive and BaF3 tox inactive.
`CC(C)C(NC(N)=O)C(=O)NC1CCCCC1` (configuration not stated) gave MT stabilizer inactive, Ba/F3 V617F tox inactive, APP transl inh inactive, Lmaj promast inactive, b-catenin transl inactive and BaF3 tox inactive.
Screening Cc1ccc(S(=O)(=O)N(CCCO)CC(O)CON=C2c3ccccc3-c3ccccc32)cc1 (configuration not stated) returned MT stabilizer inactive, Ba/F3 V617F tox inactive, APP transl inh inactive, Lmaj promast 100, b-catenin transl inactive and BaF3 tox inactive.
CN1CCN(/N=C/c2ccc(N(c3ccccc3)c3ccccc3)cc2)CC1 was read as MT stabilizer inactive, Ba/F3 V617F tox inactive, APP transl inh inactive, Lmaj promast inactive, b-catenin transl inactive and BaF3 tox inactive.
CC(C)c1ccc(NC(=O)COc2ccc(F)cc2C(=O)c2cnn(-c3ccccc3)c2)cc1 was read as MT stabilizer 19.7, Ba/F3 V617F tox inactive, APP transl inh inactive, Lmaj promast inactive and BaF3 tox inactive.
